How the values were obtained:
Y79 [1] = test: Cellular uptake in human Y79 cells relative to unglycosylated TPP(p-DegOH)3; assay type: ADME, cell-based
B16 [2] = test: Cellular uptake in mouse B16 cells relative to unglycosylated TPP(p-DegOH)3; assay type: ADME, cell-based
HT-29 [3] = test: Cellular uptake in human HT29 cells relative to unglycosylated TPP(p-DegOH)3; assay type: ADME, cell-based
[4] = Partition coefficient of the compound, log P; assay type: physicochemical; conditions: octanol/water
Y79 [5] = test: Toxicity against human Y79 cells at 2 uM after 4 hrs in dark; assay type: cell-based; conditions: y79, 4 h
In short: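 Y79 cells were plated at 2 × 10^5 cells/mL in COON's medium with 2% FCS. They were exposed to 2 µM dye (DMSO stock diluted in medium) for 4 h in the dark, then centrifuged, washed and resuspended in fresh complete medium with no irradiation. Survival fraction was measured by MTT at 570/640 nm.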

Y79 [6] = test: Survival of human Y79 cells at 2 uM irradiated with 514 nM light at the fluence of 1 J/cm2 after 4 hrs; assay type: functional; conditions: Y79, light or radiation study, read-out: LD50 (the source's name)
In short: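 Y79 retinoblastoma cells (ATCC, suspension in COON's medium with 20% FCS) plated at 2 × 10^5 cells/mL in COON's with 2% FCS. Dye added from a 5 mg/mL DMSO stock, incubated 4 h in the dark, then cells centrifuged, washed and resuspended in fresh complete medium. Ar+ laser irradiation at 514 nm, 1 J/cm2. MTT viability read 24 h later at 570/640 nm.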

B16 [7] = test: Survival of mouse B16 cells at 2 uM irradiated with 514 nM light at the fluence of 5 J/cm2 after 4 hrs; assay type: functional; conditions: B16, light or radiation study, read-out: LD50 (the source's name)
In short: (§1)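 Adherent cells (human HT29 colorectal adenocarcinoma; murine B16 melanoma) seeded at 10^5 cells/mL. Dye added from a DMSO stock and incubated 4 h in DMEM with 2% FCS in the dark. Irradiation at 514 nm, 5 J/cm2, in the same dye-containing medium. Survival measured by MTT colorimetric assay.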

HT-29 [8] = test: Survival of human HT29 cells at 2 uM irradiated with 514 nM light at the fluence of 5 J/cm2 after 4 hrs; assay type: functional; conditions: HT-29, light or radiation study, read-out: LD50 (the source's name); in short: as §1

| Compound | Ratio (Y79 [1]) | Ratio (B16 [2]) | Ratio (HT-29 [3]) | logP [4] | Activity (Y79 [5]) | CC50 (Y79 [6]) [nM] | CC50 (B16 [7]) [nM] | CC50 (HT-29 [8]) [nM] |
| --- | --- | --- | --- | --- | --- | --- | --- | --- |
| OC[C@H]1O[C@@H](OCCOCCOc2ccc(-c3c4nc(c(-c5ccccc5)c5ccc([nH]5)c(-c5ccc(OCCOCCO[C@@H]6O[C@H](CO)[C@H](O)[C@@H](O)[C@H]6O)cc5)c5ccc([nH]5)c(-c5ccc(OCCOCCO[C@@H]6O[C@H](CO)[C@H](O)[C@@H](O)[C@H]6O)cc5)c5nc3C=C5)C=C4)cc2)[C@H](O)[C@H](O)[C@H]1O | 3.7 | 4 | 4.4 | 0.23 | Not Active | 600 | 680 | 250 |
| OC[C@H]1O[C@H](SCCOCCOc2ccc(-c3c4nc(c(-c5ccccc5)c5ccc([nH]5)c(-c5ccc(OCCOCCS[C@H]6O[C@H](CO)[C@@H](O)[C@H](O)[C@@H]6O)cc5)c5ccc([nH]5)c(-c5ccc(OCCOCCS[C@H]6O[C@H](CO)[C@@H](O)[C@H](O)[C@@H]6O)cc5)c5nc3C=C5)C=C4)cc2)[C@@H](O)[C@@H](O)[C@@H]1O | 1.4 | 1.3 | 1.2 | 0.46 | Not Active | 650 | 2000 | > 2000 |
| OC[C@H]1O[C@H](OCCOCCOc2ccc(-c3c4nc(c(-c5ccccc5)c5ccc([nH]5)c(-c5ccc(OCCOCCO[C@H]6O[C@H](CO)[C@H](O)[C@@H](O)[C@H]6O)cc5)c5ccc([nH]5)c(-c5ccc(OCCOCCO[C@H]6O[C@H](CO)[C@H](O)[C@@H](O)[C@H]6O)cc5)c5nc3C=C5)C=C4)cc2)[C@H](O)[C@H](O)[C@H]1O | 2 |  | 1.8 | 0.5 | Not Active | 50 | 100 | 820 |
| OC[C@H]1O[C@@H](SCCOCCOc2ccc(-c3c4nc(c(-c5ccccc5)c5ccc([nH]5)c(-c5ccc(OCCOCCS[C@@H]6O[C@H](CO)[C@H](O)[C@@H](O)[C@H]6O)cc5)c5ccc([nH]5)c(-c5ccc(OCCOCCS[C@@H]6O[C@H](CO)[C@H](O)[C@@H](O)[C@H]6O)cc5)c5nc3C=C5)C=C4)cc2)[C@H](O)[C@H](O)[C@H]1O | 3.5 | 2.7 | 3 | -0.07 | Not Active | 600 | 2000 | 820 |
| OCCOCCOc1ccc(-c2c3nc(c(-c4ccccc4)c4ccc([nH]4)c(-c4ccc(OCCOCCO)cc4)c4ccc([nH]4)c(-c4ccc(OCCOCCO)cc4)c4nc2C=C4)C=C3)cc1 | 1 | 1 | 1 | > 2 | Not Active | > 2000 |  |  |
| OC[C@H]1O[C@H](OCCOCCOc2ccc(-c3c4nc(c(-c5ccccc5)c5ccc([nH]5)c(-c5ccc(OCCOCCO[C@H]6O[C@H](CO)[C@@H](O)[C@H](O)[C@@H]6O)cc5)c5ccc([nH]5)c(-c5ccc(OCCOCCO[C@H]6O[C@H](CO)[C@@H](O)[C@H](O)[C@@H]6O)cc5)c5nc3C=C5)C=C4)cc2)[C@@H](O)[C@@H](O)[C@@H]1O | 4.9 | 6.5 | 5 | 0.02 | Not Active | 350 | 430 | 350 |
| OC[C@H]1O[C@H](OCCOc2ccc(-c3c4nc(c(-c5ccccc5)c5ccc([nH]5)c(-c5ccc(OCCO[C@H]6O[C@H](CO)[C@@H](O)[C@@H](O)[C@@H]6O)cc5)c5ccc([nH]5)c(-c5ccc(OCCO[C@H]6O[C@H](CO)[C@@H](O)[C@H](O)[C@@H]6O)cc5)c5nc3C=C5)C=C4)cc2)[C@@H](O)[C@@H](O)[C@@H]1O | 1.6 | 1.8 | 1.7 | 0.78 | Not Active | 600 | 850 | 440 |

— ChEMBL document CHEMBL1146069, “Photodynamic efficiency of diethylene glycol-linked glycoconjugated porphyrins in human retinoblastoma cells” (J Med Chem, 2006)
